In ChEMBL document CHEMBL1649155, “Antimicrobial activity of curcumin against Helicobacter pylori isolates from India and during infections in mice” (2009):
≈ marks a conversion by molar mass, not a printed value. Calls of active or inactive are those of the source. The calls are words filed in the database; no cut-off is given here.

How the values were obtained:
[1] = system: Helicobacter pylori; test: Antimicrobial activity against Helicobacter pylori SS1 infected in C57BL/6 mouse assessed as restoration of epithelial layer of gastric tissue at 25 mg/kg, po administered 2 weeks post infection for 7 days measured after 1 week; type: functional, organism-based; parameters: dose 25 mg/kg; settings: Stomach
Outline: (§1)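 C57BL/6 mice were inoculated intragastrically with SS1, with PBS controls. Two weeks after the final inoculation, curcumin 25 mg/kg was fed orally for 7 consecutive days before sacrifice. Body and pyloric stomach tissue was formalin-fixed and paraffin-embedded, and 5 μm sections were stained with hematoxylin and eosin and examined at ×10 and ×20.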

[2] = system: Helicobacter pylori; test: Antimicrobial activity against Helicobacter pylori AM1 infected in C57BL/6 mouse assessed as decreased bacterial gene vacA expression at 25 mg/kg, po administered 2 weeks post infection for 7 days measured after 1 week by PCR; type: functional, organism-based; parameters: dose 25 mg/kg
[3] = system: Helicobacter pylori; test: Antimicrobial activity against Helicobacter pylori PG233 by agar dilution method; type: functional
Outline: (§2)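 Agar dilution on BHI agar with 5% horse serum. Isolates were grown 3 days under microaerophilic conditions and restreaked for 24 h. Cells were suspended in PBS to OD600 0.1, and 10 μl was spotted onto agar with curcumin at final 50–5 μg/ml (DMSO stock). Plain and DMSO-containing agar served as growth controls. Plates ran 5 days at 37°C microaerophilic. MIC is the lowest concentration with no visible growth.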

[4] = system: Helicobacter pylori; test: Antimicrobial activity against Helicobacter pylori PG139 by agar dilution method; type: functional; outline: as §2
[5] = system: Helicobacter pylori; test: Antimicrobial activity against Helicobacter pylori clinical isolate by agar dilution method; type: functional; outline: as §2
[6] = system: Helicobacter pylori; test: Antimicrobial activity against Helicobacter pylori L1675 by agar dilution method; type: functional; outline: as §2
[7] = system: Helicobacter pylori; test: Antimicrobial activity against Helicobacter pylori SS1 infected in C57BL/6 mouse assessed as decreased bacterial gene vacA expression at 25 mg/kg, po administered 2 weeks post infection for 7 days measured after 1 week by PCR; type: functional, organism-based; parameters: dose 25 mg/kg
[8] = Antimicrobial activity against Helicobacter pylori 26695 by agar dilution method; type: functional
[9] = system: Helicobacter pylori; test: Antimicrobial activity against Helicobacter pylori PG156 by agar dilution method; type: functional; outline: as §2
[10] = system: Helicobacter pylori; test: Antimicrobial activity against Helicobacter pylori SS1 infected in C57BL/6 mouse assessed as inhibition of inflammatory cell infiltration at 25 mg/kg, po administered 2 weeks post infection for 7 days measured after 1 week; type: functional, organism-based; parameters: dose 25 mg/kg; outline: as §1
[11] = system: Helicobacter pylori; test: Antimicrobial activity against Helicobacter pylori ATCC 43504 by agar dilution method; type: functional; outline: as §2
[12] = system: Helicobacter pylori; test: Antimicrobial activity against Helicobacter pylori SS1 infected in C57BL/6 mouse assessed as inhibition of disruption in submucosal and muscularis mucosal layer of gastric tissue at 25 mg/kg, po administered 2 weeks post infection for 7 days measured after 1 week; type: functional, organism-based; parameters: dose 25 mg/kg; settings: Stomach; outline: as §1
[13] = system: Helicobacter pylori; test: Antimicrobial activity against Helicobacter pylori SS1 infected in C57BL/6 mouse assessed as decrease in glandular atrophy at 25 mg/kg, po administered 2 weeks post infection for 7 days measured after 1 week; type: functional, organism-based; parameters: dose 25 mg/kg; outline: as §1

Row | SMILES | Activity [1] | Activity [2] | MIC [3] [µg/mL] | MIC [4] [µg/mL] | MIC [5] [µg/mL] | MIC [6] [µg/mL] | Activity [7] | MIC [8] [µg/mL] | MIC [9] [µg/mL] | Activity [10] | MIC [11] [µg/mL] | Activity [12] | Activity [13]
1 | COc1cc(/C=C/C(=O)CC(=O)/C=C/c2ccc(O)c(OC)c2)ccc1O [CURCUMIN] | Active | Active | 5 (≈ 13.6 µM) | 5 (≈ 13.6 µM) | 5 (≈ 13.6 µM) | 50 (≈ 136 µM) | Active | 20 (≈ 54.3 µM) | 30 (≈ 81.4 µM) | Active | 15 (≈ 40.7 µM) | Active | Active
2 | CC[C@H]1OC(=O)[C@H](C)[C@@H](O[C@H]2C[C@@](C)(OC)[C@@H](O)[C@H](C)O2)[C@H](C)[C@@H](O[C@@H]2O[C@H](C)C[C@H](N(C)C)[C@H]2O)[C@](C)(OC)C[C@@H](C)C(=O)[C@H](C)[C@@H](O)[C@]1(C)O [CLARITHROMYCIN] | – | – | – | – | 0.02 (≈ 0.0267 µM) | – | – | – | – | – | 0.02 (≈ 0.0267 µM) | – | –
3 | CC1(C)S[C@@H]2[C@H](NC(=O)[C@H](N)c3ccc(O)cc3)C(=O)N2[C@H]1C(=O)O [AMOXICILLIN] | – | – | – | – | 0.03 (≈ 0.0821 µM) | – | – | – | – | – | 0.03 (≈ 0.0821 µM) | – | –
